Experimental data from ChEMBL document CHEMBL3745596, “Chlorophenoxy aminoalkyl derivatives as histamine H(3)R ligands and antiseizure agents” (Bioorg Med Chem, 2016).
The source made the active and inactive calls.

Tests used:
Mus musculus [1] = assay: Neurotoxicity in CF1 albino mouse at 50 mg/kg, ip after 4 hrs by rotarod test; assay type: toxicity, organism-based; settings: in vivo
Method in brief: (§1)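 Rotarod neurotoxicity in male albino CF-1 mice dosed ip with compound suspended in 0.5% methylcellulose. Animal placed on a 1 inch diameter knurled plastic rod rotating at 6 rpm. Neurotoxicity scored when the animal falls off three times within 1 min. Readout is number of animals toxic/number tested at the stated time after dosing. TD50 with 95% confidence interval from the quantitative study.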

Histamine H3 receptor = Histamine H3 receptor (Homo sapiens, UniProt Q9Y5N1); assay: Displacement of [3H]-Nalpha-methylhistamine from human recombinant histamine H3 receptor expressed in HEK293 cells after 90 mins; assay type: cell-based
Sequence of Histamine H3 receptor (Q9Y5N1 whole entry): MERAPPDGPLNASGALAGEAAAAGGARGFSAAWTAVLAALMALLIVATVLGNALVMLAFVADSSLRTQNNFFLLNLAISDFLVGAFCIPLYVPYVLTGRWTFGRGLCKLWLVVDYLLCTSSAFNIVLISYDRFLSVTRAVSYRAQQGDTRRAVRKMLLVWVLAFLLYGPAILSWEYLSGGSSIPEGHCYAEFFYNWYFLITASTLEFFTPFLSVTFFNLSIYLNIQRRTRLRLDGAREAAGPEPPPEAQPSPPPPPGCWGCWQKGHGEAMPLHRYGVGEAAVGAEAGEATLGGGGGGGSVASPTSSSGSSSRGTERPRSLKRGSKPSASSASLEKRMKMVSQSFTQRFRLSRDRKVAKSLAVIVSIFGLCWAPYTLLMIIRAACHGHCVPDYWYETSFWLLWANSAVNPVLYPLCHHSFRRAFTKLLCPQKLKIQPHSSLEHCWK

Rattus norvegicus [2] = assay: Neurotoxicity in Sprague-Dawley rat at 30 mg/kg, ip after 0.25 hrs by rotarod test; assay type: toxicity, organism-based; settings: in vivo
Method in brief: (§2)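 Male Sprague–Dawley rats given compound ip as a suspension in 0.5% methylcellulose, groups of four. Rotarod: 1 inch knurled rod at 6 rpm; three falls within 1 min counts as neurotoxic. Scored as number toxic/number tested at pretreatment times between 0.25 and 4 h, or at the stated time.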

Mus musculus [3] = assay: Neurotoxicity in CF1 albino mouse at 100 mg/kg, ip after 4 hrs by rotarod test; assay type: toxicity, organism-based; settings: in vivo; method in brief: as §1
Rattus norvegicus [4] = assay: Anticonvulsant activity in ip dosed Sprague-Dawley rat assessed as protection against subcutaneous pentetrazole-induced seizure after 0.25 hrs; assay type: functional
Mus musculus [5] = assay: Anticonvulsant activity in CF1 albino mouse assessed as protection against maximal electroshock-induced seizure at 10 mg/kg, ip after 0.5 hrs; assay type: functional, organism-based
Method in brief: (§3)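 Male CF-1 mice dosed ip as suspension in 0.5% methylcellulose. Corneal electrodes deliver 60 Hz alternating current, 50 mA for […], after a drop of 0.5% tetracaine HCl in 0.9% NaCl per eye. Protection means abolition of hindlimb tonic extension; scored as protected/tested, or ED50 with 95% confidence interval.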

Mus musculus [6] = assay: Anticonvulsant activity in CF1 albino mouse assessed as protection against 6 Hz-psychomotor-induced seizure at 50 mg/kg, ip after 2 hrs; assay type: functional, organism-based
Method in brief: (§4)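 Male CF-1 mice, ip suspension in 0.5% methylcellulose. Corneal stimulation 0.2 ms monopolar rectangular pulses at 6 Hz, 32 mA for 3 s via constant-current device; mice without minimal clonic phase seizure counted protected. Groups of four; read at 0.25, 0.5, 1, 2, 4 h; result as protected/tested.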

Mus musculus [7] = assay: Neurotoxicity in CF1 albino mouse at 30 mg/kg, ip after 0.5 hrs by rotarod test; assay type: toxicity, organism-based; settings: in vivo; method in brief: as §1
Rattus norvegicus [8] = assay: Anticonvulsant activity in Sprague-Dawley rat assessed as protection against maximal electroshock-induced seizure at 30 mg/kg, ip after 4 hrs; assay type: functional, organism-based
Rattus norvegicus [9] = assay: Neurotoxicity in Sprague-Dawley rat at 30 mg/kg, ip after 4 hrs by rotarod test; assay type: toxicity, organism-based; settings: in vivo; method in brief: as §2
Mus musculus [10] = assay: Anticonvulsant activity in CF1 albino mouse assessed as protection against 6 Hz-psychomotor-induced seizure at 50 mg/kg, ip after 1 hr; assay type: functional, organism-based; method in brief: as §4
Mus musculus [11] = assay: Anticonvulsant activity in CF1 albino mouse assessed as protection against subcutaneous pentetrazole-induced seizure at 30 mg/kg, ip after 0.5 hrs; assay type: functional, organism-based
Method in brief: (§5)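 Male CF-1 mice, ip in 0.5% methylcellulose; pentetrazole at CD97 (85 mg/kg) injected subcutaneously in a loose fold of neck skin. Observed 30 min; absence of even a threshold seizure (single clonic spasm lasting at least 5 s) counted as protection. Scored protected/tested, or ED50.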

Mus musculus [12] = assay: Anticonvulsant activity in CF1 albino mouse assessed as protection against maximal electroshock-induced seizure at 3 mg/kg, ip after 0.5 hrs; assay type: functional, organism-based; method in brief: as §3
Rattus norvegicus [13] = assay: Anticonvulsant activity in ip dosed Sprague-Dawley rat assessed as protection against maximal electroshock-induced seizure after 0.25 hrs; assay type: functional
Mus musculus [14] = assay: Neurotoxicity in CF1 albino mouse at 50 mg/kg, ip after 1 hr by rotarod test; assay type: toxicity, organism-based; settings: in vivo; method in brief: as §1
Mus musculus [15] = assay: Anticonvulsant activity in CF1 albino mouse assessed as protection against maximal electroshock-induced seizure at 30 mg/kg, ip after 0.5 hrs; assay type: functional, organism-based; method in brief: as §3
Mus musculus [16] = assay: Anticonvulsant activity in CF1 albino mouse assessed as protection against maximal electroshock-induced seizure at 100 mg/kg, ip after 0.5 hrs; assay type: functional, organism-based; method in brief: as §3
Rattus norvegicus [17] = assay: Protective index, ratio of TD50 for ip dosed Sprague-Dawley rat to ED50 for ip dosed Sprague-Dawley rat assessed as protection against maximal electroshock-induced seizure after 0.5 hrs; assay type: functional
Method in brief: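 PI = TD50/ED50. Male CF-1 mice or male Sprague–Dawley rats given compound ip as 0.5% methylcellulose suspension. MES: 60 Hz corneal current, 50 mA mice or 150 mA rats, for […] after tetracaine eye drops; protection is abolition of hindlimb tonic extension.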

Mus musculus [18] = assay: Anticonvulsant activity in CF1 albino mouse assessed as protection against 6 Hz-psychomotor-induced seizure at 50 mg/kg, ip after 0.25 hrs; assay type: functional, organism-based; method in brief: as §4
Mus musculus [19] = assay: Neurotoxicity in CF1 albino mouse at 300 mg/kg, ip after 4 hrs by rotarod test; assay type: toxicity, organism-based; settings: in vivo; method in brief: as §1
Mus musculus [20] = assay: Neurotoxicity in CF1 albino mouse at 30 mg/kg, ip after 4 hrs by rotarod test; assay type: toxicity, organism-based; settings: in vivo; method in brief: as §1
Mus musculus [21] = assay: Neurotoxicity in ip dosed CF1 albino mouse after 0.25 hrs by rotarod test; assay type: toxicity, organism-based; settings: in vivo
Method in brief: as §1, with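 “dosing.” for “dosing. TD50 with 95% confidence interval from the quantitative study.”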

Mus musculus [22] = assay: Anticonvulsant activity in CF1 albino mouse temporal lobe epilepsy model at 30 mg/kg, ip; assay type: functional, organism-based
Method in brief: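 Adult male CF1 mice corneal-kindled to 5 consecutive secondarily generalized seizures (Racine stage 4 or 5). Four fully kindled mice dosed ip and tested 0.5 h later; seizure score below 3 counted protected.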

Mus musculus [23] = assay: Neurotoxicity in CF1 albino mouse at 45 mg/kg, ip after 0.25 to 0.5 hrs by rotarod test; assay type: toxicity, organism-based; settings: in vivo; method in brief: as §1
Mus musculus [24] = assay: Neurotoxicity in CF1 albino mouse assessed as unable to grasp rotarod, sedated and myoclonic jerks at 100 mg/kg, ip after 0.5 hrs by rotarod test; assay type: toxicity, organism-based; settings: in vivo
Method in brief: (§6)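 Rotarod neurotoxicity in male CF-1 mice dosed ip as 0.5% methylcellulose suspension: mouse placed on 1 inch knurled rod rotating at 6 rpm; toxicity when the animal falls off three times within 1 min, with other signs noted. Scored as toxic/tested at 0.5 h and 4 h.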

Mus musculus [25] = assay: Neurotoxicity in CF1 albino mouse at 3 mg/kg, ip after 0.5 hrs by rotarod test; assay type: toxicity, organism-based; settings: in vivo; method in brief: as §1
Rattus norvegicus [26] = assay: Neurotoxicity in Sprague-Dawley rat at 30 mg/kg, ip after 2 hrs by rotarod test; assay type: toxicity, organism-based; settings: in vivo; method in brief: as §2
Mus musculus [27] = assay: Anticonvulsant activity in CF1 albino mouse assessed as protection against maximal electroshock-induced seizure at 30 mg/kg, ip after 4 hrs; assay type: functional, organism-based; method in brief: as §3
Mus musculus [28] = assay: Neurotoxicity in CF1 albino mouse at 50 mg/kg, ip after 2 hrs by rotarod test; assay type: toxicity, organism-based; settings: in vivo; method in brief: as §1
Mus musculus [29] = assay: Neurotoxicity in CF1 albino mouse at 50 mg/kg, ip after 0.25 hrs by rotarod test; assay type: toxicity, organism-based; settings: in vivo; method in brief: as §1
Rattus norvegicus [30] = assay: Anticonvulsant activity in Sprague-Dawley rat assessed as protection against maximal electroshock-induced seizure at 30 mg/kg, po; assay type: functional
Mus musculus [31] = assay: Neurotoxicity in CF1 albino mouse assessed as death at 300 mg/kg, ip after 0.5 hrs by rotarod test; assay type: toxicity, organism-based; settings: in vivo
Method in brief: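 Male albino CF-1 mice dosed ip with compound suspended in 0.5% methylcellulose, then placed on a 1-inch knurled plastic rod turning at 6 rpm. A fall three times within 1 min counted as neurotoxicity. Observations were made at 0.5 h and 4 h after dosing. Result given as animals showing toxicity per animals tested, with the kind of toxicity recorded.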

Mus musculus [32] = assay: Neurotoxicity in CF1 albino mouse at 50 mg/kg, ip after 0.5 hrs by rotarod test; assay type: toxicity, organism-based; settings: in vivo; method in brief: as §1
Mus musculus [33] = assay: Anticonvulsant activity in CF1 albino mouse assessed as protection against 6 Hz-psychomotor-induced seizure at 50 mg/kg, ip after 4 hrs; assay type: functional, organism-based; method in brief: as §4
Rattus norvegicus [34] = assay: Anticonvulsant activity in Sprague-Dawley rat assessed as protection against pilocarpine-induced convulsive status epilepticus at 65 mg/kg, ip; assay type: functional, organism-based
Method in brief: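 Male Sprague Dawley rats (150–180 g) dosed ip, pilocarpine 50 mg/kg ip given; compound dosed immediately at first behavioral Stage 3 seizure or 30 min later. Number protected from Racine Stage 3 or greater seizures recorded.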

[35] = Neuroprotective activity in hippocampal slice (unknown origin) assessed as protection against NMDA-induced cell death using propidium iodide staining; assay type: functional; settings: Hippocampus
Method in brief: (§7)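 Organotypic hippocampal slice cultures exposed to NMDA or kainic acid alone or with compound; propidium iodide in all wells; PI fluorescence intensity of slices, proportional to cell death, compared with excitotoxin-only slices; qualitative.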

Mus musculus [36] = assay: Anticonvulsant activity in CF1 albino mouse assessed as protection against subcutaneous pentetrazole-induced seizure at 30 mg/kg, ip after 4 hrs; assay type: functional, organism-based; method in brief: as §5
Rattus norvegicus [37] = assay: Neurotoxicity in Sprague-Dawley rat at 30 mg/kg, ip after 1 hr by rotarod test; assay type: toxicity, organism-based; settings: in vivo; method in brief: as §2
Rattus norvegicus [38] = assay: Neurotoxicity in Sprague-Dawley rat at 30 mg/kg, ip after 0.5 hrs by rotarod test; assay type: toxicity, organism-based; settings: in vivo; method in brief: as §2
Mus musculus [39] = assay: Neurotoxicity in CF1 albino mouse at 10 mg/kg, ip after 0.5 hrs by rotarod test; assay type: toxicity, organism-based; settings: in vivo; method in brief: as §6
[40] = Neuroprotective activity in hippocampal slice (unknown origin) assessed as protection against kainic acid-induced cell death using propidium iodide staining; assay type: functional; settings: Hippocampus; method in brief: as §7

Compound: Clc1ccc(OCCCCCCN2CCCCCC2)cc1.O=C(O)C(=O)O
- Activity (Mus musculus [1]): Non-toxic
- Ki (Histamine H3 receptor): 237 nM
- Activity (Rattus norvegicus [2]): Non-toxic
- Activity (Mus musculus [3]): Non-toxic
- ED50 (Rattus norvegicus [4]): > 47 mg/kg
- Activity (Mus musculus [5]): inactive
- Activity (Mus musculus [6]): inactive
- Activity (Mus musculus [7]): Non-toxic
- Activity (Rattus norvegicus [8]): inactive
- Activity (Rattus norvegicus [9]): Non-toxic
- Activity (Mus musculus [10]): inactive
- Activity (Mus musculus [11]): inactive
- Activity (Mus musculus [12]): inactive
- ED50 (Rattus norvegicus [13]): 14 mg/kg
- Activity (Mus musculus [14]): Non-toxic
- Activity (Mus musculus [15]): Active
- Activity (Mus musculus [16]): Active
- Ratio TD50/ED50 (Rattus norvegicus [17]): 3.2
- Activity (Mus musculus [18]): inactive
- Activity (Mus musculus [19]): Non-toxic
- Activity (Mus musculus [20]): Non-toxic
- TD50 (median neurotoxic dose) (Mus musculus [21]): 36.2 mg/kg
- Activity (Mus musculus [22]): inactive
- Activity (Mus musculus [23]): Toxic
- Activity (Mus musculus [24]): Toxic
- Activity (Mus musculus [25]): Non-toxic
- Activity (Rattus norvegicus [26]): Non-toxic
- Activity (Mus musculus [27]): inactive
- Activity (Mus musculus [28]): Non-toxic
- Activity (Mus musculus [29]): Non-toxic
- Activity (Rattus norvegicus [30]): 25%
- Activity (Mus musculus [31]): Toxic
- Activity (Mus musculus [32]): Non-toxic
- Activity (Mus musculus [33]): inactive
- Activity (Rattus norvegicus [34]): Active
- Activity [35]: inactive
- Activity (Mus musculus [36]): inactive
- Activity (Rattus norvegicus [37]): Non-toxic
- Activity (Rattus norvegicus [38]): Non-toxic
- Activity (Mus musculus [39]): Non-toxic
- Activity [40]: inactive
